Counter-ions that a name gives are not always drawn.
How the values were obtained:
CXCR4 [1] = biological target: T1, CXCR4 (Homo sapiens, UniProt P61073); assay: CXCR4 phosphorylation assay; assay type: cell-based; conditions: Jurkat cells, 1 μM AMD3100 or 10 μM X4-2-6 for 30 min, then 30 nM CXCL12 for 30 min
Gαi = assay: GTP loading of Gαi; assay type: cell-based, human; conditions: Jurkat cells
ERK1/2 = ERK1/2 phosphorylation assay; assay type: cell-based, human; conditions: Jurkat cells, 30 nM CXCL12, time points up to 30 min
CXCR4 [2] = biological target: T1, CXCR4; assay: cAMP concentration by ELISA in Jurkat cells; assay type: cell-based; conditions: 100 μM forskolin, 30 nM CXCL12
Method in brief: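 Jurkat cells (5×10^6), serum-starved 6 hours in RPMI 1640 with penicillin-streptomycin and L-glutamine. Steps: 100 μM forskolin or vehicle 30 min; then vehicle or antagonists 30 min; then 30 nM CXCL12 30 min. cAMP measured in lysates by direct ELISA; relative change calculated. Means ± SD of three independent experiments, six replicates per condition.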

CXCR4 [3] = assay: PRESTO-Tango assay of BA2 recruitment to CXCR4; assay type: cell-based; conditions: HTLA cells, increasing CXCL12 with 1 μM AMD3100 or 10 μM X4-2-6, 1 hour, 37°C
Method in brief: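 HTLA cells were lipofected with Tango plasmids. After one day they were plated on poly-L-lysine-coated wells and allowed to attach 4 h before treatment with CXCL12 plus vehicle or test compound. Read-out was luminescence after adding a 1:5 mix of Bright-Glo with HBSS/20 mM Hepes and incubating at room temperature.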

CXCR4 [4] = biological target: T1, CXCR4; assay: Flow cytometry of CXCL12-stimulated CXCR4 endocytosis in Jurkat cells; assay type: cell-based; conditions: 30 nM CXCL12, antagonist 30 min before
Method in brief: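 Jurkat cells (1×10^5), serum-starved 6 hours, got vehicle or antagonist 30 min before 30 nM CXCL12. At set times, washed three times in ice-cold PBS/1% BSA, stained 20 min with PE-anti-CXCR4 (4G10 or 12G5) or isotype controls, and fixed in 4% paraformaldehyde. Surface CXCR4 read by flow cytometry against CXCL12 alone. Means ± SD; three experiments in triplicate.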

CXCR4 [5] = biological target: T1, CXCR4; assay: Flow cytometry of CXCR4 cell surface expression on Jurkat cells; assay type: cell-based
CXCR4 [6] = biological target: T1, CXCR4; conditions: Jurkat cells, 72 hours, fig. S1
CXCR4 [7] = biological target: T1, CXCR4; assay: Transwell chemotaxis of Jurkat cells toward CXCL12; assay type: cell-based; conditions: Jurkat cells treated 1 hour with 80 μM dynasore, 30 nM CXCL12

T1 sequence (P61073 whole entry): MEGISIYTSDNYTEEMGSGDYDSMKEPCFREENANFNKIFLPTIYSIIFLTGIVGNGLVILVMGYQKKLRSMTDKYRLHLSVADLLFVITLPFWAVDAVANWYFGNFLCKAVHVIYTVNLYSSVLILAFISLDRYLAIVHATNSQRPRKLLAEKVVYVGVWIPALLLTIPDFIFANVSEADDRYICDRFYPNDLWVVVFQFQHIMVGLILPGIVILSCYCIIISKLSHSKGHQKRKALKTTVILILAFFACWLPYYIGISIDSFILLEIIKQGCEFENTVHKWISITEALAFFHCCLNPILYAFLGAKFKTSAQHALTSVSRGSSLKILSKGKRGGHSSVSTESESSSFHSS

Row | SMILES | phosphorylation of Ser324/325 or Ser339 in the C terminus of CXCR4 (CXCR4 [1]) | amount of Gαi-GTP in CXCL12-treated cells (Gαi) | pERK1/2 (Thr202/Tyr204) generation after CXCL12 (ERK1/2) | cAMP amounts in forskolin and CXCL12 treated cells (CXCR4 [2]) | increase of CXCL12 EC50 for BA2 recruitment (CXCR4 [3]) | CXCL12-mediated CXCR4 internalization (endocytosis) (CXCR4 [4]) | CXCR4 cell surface expression after prolonged exposure (CXCR4 [5]; 72 hours, compared to vehicle-treated cells) | total CXCR4 protein amount (CXCR4 [6]) | potency of AMD3100 to inhibit chemotaxis after dynasore treatment (CXCR4 [7]) | CXCR4 cell surface expression after dynasore (CXCR4 [5]; 80 μM dynasore for 1 hour, antibody clone 4G10)
1 | c1cc(CN2CCCNCCNCCCNCC2)ccc1CN1CCCNCCNCCCNCC1 [AMD3100, AMD3100 octahydrochloride hydrate] | inhibited this posttranslational modification | reduced the amount of Gαi-GTP | inhibited both early and late peaks in pERK1/2 generation | returned cAMP amounts to those observed in cells treated with forskolin alone | more than 3500 fold | inhibited CXCL12-mediated receptor internalization | increased cell surface CXCR4 expression | increased the total CXCR4 protein amount | reduced potency | –
2 | Nn1cnc2scc(-c3ccc(Cc4ccccc4)cc3)c2c1=O [barbadin] | – | – | increased the early and late peaks in pERK1/2 abundance | – | – | – | – | – | – | –
3 | O=C(N/N=C/c1ccc(O)c(O)c1)c1cc2ccccc2cc1O [dynasore] | – | – | – | – | – | – | – | – | – | increased CXCR4 cell surface expression

Reference: paper PMC6422681 (Science signaling, 2018)
